Test results published in PMC3102230 (Chemistry & biology, 2011).
Read-outs that look alike come from different tables or passages of the source.

Assays:
E. coli EF-GΔG′ = assay: Malachite green rdGTPase assay, EF-GΔG′; assay type: biochemical
E. coli EF4 = assay: Malachite green rdGTPase assay, EF4; assay type: biochemical; conditions: for effect on rdGTPase activity of EF4: E. coli 70S ribosomes, 1 μM ThS or 5 μM MiC (Figure 2C); for effect on rdGTPase activity of EF4, ribosomes lacking L7/L12: E. coli 70SΔL7/L12 ribosomes, 12 hours at 20 °C (Figure 2H)
S. faecalis TetM = assay: Malachite green rdGTPase assay, TetM; assay type: biochemical; conditions: for effect on rdGTPase activity of TetM: E. coli 70S ribosomes, 1 μM ThS or 5 μM MiC (Figure 2B)
POST complex = assay: EF4-mediated back-translocation assay; assay type: biochemical, E. coli; conditions: 5 μM Evn
Procedure, shortened: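 POST complex formed from initiation and ternary complexes plus EF-G (0.2:1 to ribosomes) and 1 mM GTP, 37 °C, 10 min, then sucrose-cushion purified. 0.1 μM POST premixed with 0.15 μM tRNAfMet was stopped-flow mixed with 3 μM EF4, 0.5 mM GDPNP and test compound at 0–5 μM (final). Proflavin excitation 460 nm, 495 nm long-pass. Traces fit to a three-step back-translocation kinetic model.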

[1] = system: E. coli lysate-based system; assay: In vitro coupled transcription-translation assay; assay type: biochemical; conditions: read-out: IC50, in vitro transcription-translation (synthesis of GFP); E. coli in vitro coupled transcription-translation system (Figure S3)
Procedure, shortened: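 Coupled transcription-translation in an E. coli lysate-based system, run with or without test compound. GFP fluorescence was scanned with a blue laser module, and the images were quantified.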

[2] = system: IF2-dependent 70SIC formation; assay: IF2-dependent 70SIC formation light scattering assay; assay type: biochemical, E. coli
Procedure, shortened: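 Stopped-flow light scattering at 436 nm excitation with a 455 nm cut-off filter. It was premixed with test compound (0–5 μM), then rapidly mixed with 0.3 μM 50S subunits. All concentrations are final after mixing.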

Tet(O) = assay: rdGTPase assay, Tet; assay type: biochemical; conditions: data not shown
E. coli BipA = assay: Malachite green rdGTPase assay, BipA; assay type: biochemical; conditions: for effect on rdGTPase activity of BipA: E. coli 70S ribosomes, 1 μM ThS or 5 μM MiC (Figure 2D); for effect on rdGTPase activity of BipA, ribosomes lacking L7/L12: E. coli 70SΔL7/L12 ribosomes, 12 hours at 20 °C (Figure 2I)
PRE complex = assay: EF-G catalysed translocation assay; assay type: biochemical; conditions: 10 μM Evn, E. coli fMetPhe-tRNAPhe(Prf16/20)
Procedure, shortened: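 Initiation complex: ribosomes (2 μM), MFK mRNA (8 μM), IF1/IF2/IF3 (3 μM each), 1 mM GTP, [35S]fMet-tRNAfMet (3 μM), 25 min, buffer A pH 7.5, 37 °C. Combined with EF-Tu ternary complex for 45 sec. PRE complex sucrose-cushion purified (20 mM Mg2+). 0.1 μM PRE ± test compound stopped-flow mixed with 5 μM EF-G, 1 mM GTP. Proflavin excitation 460 nm, 495 nm long-pass. Double-exponential fits.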

E. coli EF-G = assay: Malachite green ribosome-dependent GTPase; assay type: biochemical; conditions: for effect on rdGTPase activity of EF-G, ribosomes lacking L7/L12: E. coli 70SΔL7/L12 ribosomes, 12 hours at 20 °C (Figure 2G)
[3] = E. coli 70S ribosomes, 1 μM ThS or 5 μM MiC (Figure 2F)
[4] = E. coli 70S ribosomes, 1 μM ThS or 5 μM MiC (Figure 2A)

Row | SMILES | IC50 [1] | effect on rdGTPase activity of EF-GΔG′ (E. coli EF-GΔG′; [3]) | effect on rdGTPase activity of EF4 (E. coli EF4) | effect on rdGTPase activity of EF4, ribosomes lacking L7/L12 (E. coli EF4) | effect on rdGTPase activity of TetM (S. faecalis TetM) | effect on rdGTPase activity of BipA (E. coli BipA) | effect on rdGTPase activity of BipA, ribosomes lacking L7/L12 (E. coli BipA) | effect on rdGTPase activity of EF-G (E. coli EF-G; [4]) | effect on rdGTPase activity of EF-G, ribosomes lacking L7/L12 (E. coli EF-G) | further results
1 | COC[C@H]1O[C@@H](O[C@@H]2OC[C@@H]3O[C@@]4(OC[C@@H](OC(=O)c5c(C)cc(O)cc5O)[C@@H]5OCO[C@H]54)O[C@H]3[C@H]2O)[C@@H](OC)[C@@H](O)[C@@H]1O[C@@H]1O[C@H](C)[C@H](OC)[C@H](O[C@@H]2O[C@H](C)[C@H]3O[C@]4(C[C@@H](O)[C@H](O[C@H]5C[C@@H](O[C@H]6C[C@](C)([N+](=O)[O-])[C@@H](OC)[C@H](C)O6)[C@H](OC(=O)c6c(C)c(Cl)c(O)c(Cl)c6OC)[C@@H](C)O5)[C@@H](C)O4)O[C@]3(C)[C@@H]2O)[C@H]1O [Evn, evernimicin] | ~2 µM |  |  |  |  |  |  |  |  | effect on rdGTPase activity of EF-GΔG′ (E. coli EF-GΔG′; increasing concentrations of Evn (Figure 5C)): little or no effect; IC50 (E. coli EF4; read-out: IC50, inhibition of EF4 rdGTPase, E. coli 70S ribosomes (Figure 5F)): ~3 µM; effect on rdGTPase activity of Tet(M) (S. faecalis TetM; increasing concentrations of Evn (Figure 5D)): little or no effect; effect on EF4-catalyzed component of back-translocation (POST complex): completely abolished; effect on rdGTPase activity of IF2 (E. coli IF2; increasing concentrations of Evn (Figure 5A)): strongly inhibits; IC50 (E. coli IF2; read-out: IC50, inhibition of IF2 rdGTPase, E. coli 70S ribosomes (Figure 5A)): ~7 µM; effect on IF2-dependent light scattering (70SIC formation) ([2]; 5 μM Evn): almost all IF2-dependent light scattering was abolished; Ki ([2]; read-out: apparent Ki for inhibition of IF2-dependent 70SIC formation, reciprocal of IF2-dependent light scattering increase at 1 sec vs. Evn concentration): 1.8 ± 0.2 µM; effect on rdGTPase of Tet(O) (Tet(O)): does not inhibit; IC50 (E. coli BipA; read-out: IC50, inhibition of BipA rdGTPase, E. coli 70S ribosomes (Figure 5E)): ~20 µM; apparent rate constant of translocation, Step 2 (PRE complex; control 1.3 ± 0.1 s^−1): 3.5 ± 0.2 s⁻¹; apparent rate constant of translocation, Step 1 (PRE complex; control 20.7 ± 0.6 s^−1): 28.1 ± 0.7 s⁻¹; effect on rdGTPase activity of EF-G (E. coli EF-G; increasing concentrations of Evn (Figure 5B)): little or no effect
2 | C/C=C(\NC(=O)c1csc(-c2csc(-c3ccc4c(n3)-c3csc(n3)[C@H]([C@@H](C)O)NC(=O)c3csc(n3)[C@H](C(C)C)NC(=O)c3csc(n3)/C(=C/C)NC(=O)[C@H]([C@@H](C)O)NC(=O)c3csc-4n3)n2)n1)C(=O)NC[C@@H](C)O [MiC, micrococcin] | ~3 µM | inhibit, rather than stimulate | inhibited | inhibited | inhibited | inhibited | inhibited | enhanced | inhibited | 
3 | C=C(NC(=O)C(=C)NC(=O)c1csc(C2=N[C@@H]3c4csc(n4)[C@H]4NC(=O)c5csc(n5)[C@H]([C@](C)(O)[C@@H](C)O)NC(=O)[C@H]5CSC(=N5)/C(=C/C)NC(=O)[C@H]([C@@H](C)O)NC(=O)c5csc(n5)[C@]3(CC2)NC(=O)[C@H](C)NC(=O)C(=C)NC(=O)[C@H](C)NC(=O)[C@H]([C@@H](C)CC)N[C@@H]2C=Cc3c([C@H](C)O)cc(nc3[C@H]2O)C(=O)O[C@@H]4C)n1)C(N)=O [ThS, thiostrepton] | ~3 µM | inhibited | inhibited | inhibited | inhibited | inhibited | inhibited | inhibited | inhibited | effect on rdGTPase activity of IF2 (E. coli IF2; E. coli 70S ribosomes, 1 μM ThS or 5 μM MiC (Figure 2E)): inhibited
